Assay results of several laboratories.
Transmembrane protease serine 6: Transmembrane protease serine 6 (Homo sapiens, UniProt Q8IU80)
Palmitoyl-protein thioesterase 1: Palmitoyl-protein thioesterase 1 (Homo sapiens, UniProt P50897)

target	read-out	action	method	tested at	endpoint	value	Structure (SMILES)
Transmembrane protease serine 6	enzyme activity	inhibitor	–	0.1 µM	remaining activity	101%	C=CCCCCCC(C)(NC(=O)[C@H](Cc1cscn1)NC(=O)CCc1ccccc1)C(=O)N[C@@H](CCCNC(=N)N)C(=O)c1nc2ccccc2s1 (stereo partly drawn)
Palmitoyl-protein thioesterase 1	enzyme activity	inhibitor	–	125 µM	inhibition	9.21%	O=C([O-])CCCCCCCNC(=O)c1ccccc1O.[Na+]
Ribosomal protein S6 kinase alpha-2 (RPS6KA2, Homo sapiens, UniProt Q15349)	enzyme activity	inhibitor	radiometric	1 µM	remaining activity	86%	CNc1ncc2c(/C=C/C(=O)N3CCC(OC)CC3)nn(Cc3cccc(C(F)(F)F)c3)c2n1
Palmitoyl-protein thioesterase 1	enzyme activity	inhibitor	–	125 µM	inhibition	29%	O=C1OCCN1/N=C/c1ccc([N+](=O)[O-])o1
Transmembrane protease serine 6	enzyme activity	inhibitor	–	0.1 µM	remaining activity	8%	N=C(N)NCCC[C@H](NC(=O)[C@H](Cc1ccc(OCc2ccccc2)cc1)NC(=O)[C@H](Cc1cscn1)NC(=O)CCc1ccccc1)C(=O)c1nc2ccccc2s1
SRSF protein kinase 3 (SRPK3, Homo sapiens, UniProt Q9UPE1)	binding	–	competition with immobilised ligand	1 µM	remaining binding	77%	Cc1cc([C@@H](C)Nc2ccccc2C(=O)O)c2nc(N3CCC(F)(F)CC3)c(C#N)c(=O)n2c1
Transmembrane protease serine 6	enzyme activity	inhibitor	–	0.1 µM	remaining activity	78%	N=C(N)NCCC[C@H](NC(=O)[C@H](Cc1ccc(C(=O)c2ccccc2)cc1)NC(=O)[C@H](Cc1cscn1)NC(=O)CCc1ccccc1)C(=O)c1nc2ccccc2s1
Palmitoyl-protein thioesterase 1	enzyme activity	inhibitor	–	156 µM	inhibition	40.4%	CCCCC/C=C\C/C=C\CCCCCCCC(=O)O
Protein kinase C delta type (PRKCD, Homo sapiens, UniProt Q05655)	enzyme activity	inhibitor	–	1 µM	remaining activity	104%	COc1cc(-c2cncc3c2CN(C)Cc2cc(N4CCNCC4)ccc2-3)cc(OC)c1OC
Palmitoyl-protein thioesterase 1	enzyme activity	inhibitor	–	125 µM	inhibition	8.93%	c1coc(CNc2ncnc3[nH]cnc23)c1
Transmembrane protease serine 6	enzyme activity	inhibitor	–	0.1 µM	remaining activity	68%	CC(C)[C@@H](NC(=O)[C@H](Cc1cscn1)NC(=O)CCc1ccccc1)C(=O)N[C@@H](CCCNC(=N)N)C(=O)c1nc2ccccc2s1
Mitogen-activated protein kinase 4 (MAPK4, Homo sapiens, UniProt P31152)	binding	–	competition with immobilised ligand	1 µM	remaining binding	100%	C=CC(=O)N1CCC(COCC(=O)N2CCN(c3nc(-c4cnc(N)nc4C(F)F)nc(N4CCOC[C@@H]4C)n3)CC2)CC1
